In ChEMBL document CHEMBL3992512, “The Discovery and Hit-to-Lead Optimization of Tricyclic Sulfonamides as Potent and Efficacious Potentiators of Glycine Receptors” (J Med Chem, 2017):
In brackets after ≈: the same amount, converted by molar mass. Activity calls are given as the source filed them.

Legend:
[1] = Intrinsic clearance in mouse liver microsomes up to 40 mins in presence of NADPH; assay type: ADME, microsome; conditions: read-out: CLH
[2] = Ratio of unbound Cmax in mouse brain to EC50 for glycine alpha3 receptor in mouse model of spared nerve injury-induced tactile allodynia at 60 mg/kg, po
[3] = tested on: human BCRP; assay: Efflux ratio of passive apparent permeability in MDCK cells harboring human BCRP; assay type: ADME, cell-based, Canis lupus familiaris; conditions: dog
How it was run: (§1)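 Bidirectional transport at 5 μM, in triplicate, across MDCK cells carrying control vector, human MDR1 or human ABCG2 (BCRP). Passive Papp is the mean of both directions in vector-control cells. Efflux ratios come from the MDR1 and BCRP lines.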

[4] = tested on: human MDR1; assay: Efflux ratio of passive apparent permeability in MDCK cells harboring human MDR1; assay type: ADME, cell-based, Canis lupus familiaris; conditions: dog; how it was run: as §1
[5] = target: Glycine receptor alpha-3/beta (Homo sapiens) (UniProt O75311+P48167); assay: Positive allosteric modulation of human glycine alpha3beta receptor expressed in HEK293T cells assessed as compound concentration required to induce up to 3-fold leftward shift in glycine-induced increase in chloride ion flux after 4 mins by Schild plot analysis; assay type: cell-based
How it was run: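 HEK293T cells stably expressing human GlyRα3β, ~12000 cells/well, plated overnight and loaded with membrane potential blue dye. Glycine 1:2 dilution series premixed with compound at varying concentrations in HEPES/NaCl/mannitol buffer, pH 7.4. FLIPR fluorescence read 4 min and processed as AUC over baseline. mEC₃ is the lowest tested concentration giving a ≥3-fold leftward shift of glycine EC₅₀.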

[6] = Passive apparent permeability in MDCK cells; assay type: ADME, cell-based, Canis lupus familiaris; conditions: dog; how it was run: as §1
[7] = species: Mus musculus; assay: Ex vivo positive allosteric modulation of glycine receptor in C57BL/6 mouse spinal cord assessed as potentiation of glycine-induced post synaptic current amplitude at 0.5 uM at holding potential of -60 mV after 10 mins in presence of sodium channel inhibitor TTX/AMPA/kainate receptor antagonist CNQX/GABAa receptor antagonist bicuculline/NMDA receptor antagonist APV by electrophysiology method relative to glycine alone
How it was run: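 Adult mouse spinal cord slices; dorsal horn neurons in laminae I–II were identified histologically and confirmed glycinergic by focal glycine (20 μM) with strychnine (10 μM) reversal. Postsynaptic current amplitude was recorded with glycine 20 μM alone, then with glycine plus compound at 0.5 μM, then with strychnine added. The readout is the mean ratio of PSC amplitude (compound + glycine / glycine alone), n = 5.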

[8] = target: T1, Glycine receptor subunit alpha-3 (Homo sapiens, UniProt O75311); assay: Positive allosteric modulation of human glycine alpha3 receptor expressed in HEK293T cells assessed as potentiation of glycine-induced increase in chloride ion flux after 4 mins by membrane potential blue dye based FLIPR assay; assay type: cell-based, HEK-293T
T1 sequence (O75311 whole entry): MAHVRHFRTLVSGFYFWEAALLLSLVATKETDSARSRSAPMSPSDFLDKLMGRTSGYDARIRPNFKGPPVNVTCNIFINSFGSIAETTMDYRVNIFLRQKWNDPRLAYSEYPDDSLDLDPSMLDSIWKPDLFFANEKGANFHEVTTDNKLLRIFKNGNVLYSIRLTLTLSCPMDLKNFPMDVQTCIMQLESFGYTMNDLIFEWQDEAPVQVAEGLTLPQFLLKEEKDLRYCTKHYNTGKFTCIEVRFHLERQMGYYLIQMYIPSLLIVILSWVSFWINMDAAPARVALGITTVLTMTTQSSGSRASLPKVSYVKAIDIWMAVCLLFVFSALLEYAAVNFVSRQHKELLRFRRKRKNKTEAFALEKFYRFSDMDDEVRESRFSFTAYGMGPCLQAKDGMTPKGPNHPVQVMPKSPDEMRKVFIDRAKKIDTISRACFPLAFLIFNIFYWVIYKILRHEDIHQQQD

[9] = target: T1, Glycine receptor subunit alpha-3; assay: Binding affinity to human glycine alpha3 receptor expressed in HEK293T cells by SPR assay; parameters: species or system HEK-293T
[10] = Solubility in phosphate buffered saline; assay type: physicochemical
[11] = Ratio of unbound Cmax in mouse brain to EC50 for glycine alpha3 receptor in mouse model of spared nerve injury-induced tactile allodynia at 30 mg/kg, po
How it was run: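 Mice dosed orally; unbound brain Cmax is total brain concentration × brain fraction unbound, sampled at multiple time points. It is divided by EC₅₀ for potentiation of mouse GlyRα3.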

[12] = Solubility in fasted state simulated intestinal fluid; assay type: physicochemical
[13] = tested on: Plasma; assay: Unbound Cmax in mouse plasma at 30 mg/kg, ip; assay type: ADME, organism-based; conditions: in vivo
[14] = tested on: Mus musculus; assay: Antiallodynic activity in mouse model of spared nerve injury-induced tactile allodynia assessed as tactile threshold at 30 mg/kg, po measured 90 mins post dose by Von Frey filament assay; assay type: functional, organism-based
[15] = Ratio of unbound Cmax in mouse brain to EC50 for glycine alpha3 receptor in mouse model of spared nerve injury-induced tactile allodynia at 30 mg/kg, ip
How it was run: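 After intraperitoneal dosing, brains were collected at multiple time points. Unbound brain concentration is total brain concentration × brain fraction unbound, divided by mouse GlyRα3 potentiation EC₅₀.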

[16] = tested on: Liver; assay: Drug metabolism in mouse liver microsomes assessed as oxidation of pyrrolidine ring up to 40 mins in presence of NADPH; assay type: ADME, microsome
[17] = tested on: Plasma; assay: Unbound Cmax in mouse plasma at 50 mg/kg, ip; assay type: ADME, organism-based; conditions: in vivo
[18] = tested on: Liver; assay: Drug metabolism in mouse liver microsomes assessed as oxidation of benzodioxolane moiety up to 40 mins in presence of NADPH; assay type: ADME, microsome
[19] = tested on: Liver; assay: Drug metabolism in mouse liver microsomes assessed as oxidation of quinolinone core up to 40 mins in presence of NADPH; assay type: ADME, microsome

CN1C(=O)[C@@H]2CN(S(=O)(=O)c3ccc4scnc4c3)C[C@@H]2c2cnccc21
microsomal CLint [1]: 79 µL/min/mg
Ratio [2]: 0.15
efflux ratio [3]: 1.4
efflux ratio [4]: 3.3
MEC [5]: 1.56 µM
Papp [6]: 48 ×10⁻⁶ cm/s

CN1C(=O)[C@H]2CN(S(=O)(=O)c3ccc4c(c3)OCO4)C[C@H]2c2cnccc21
microsomal CLint [1]: 213 µL/min/mg
efflux ratio [3]: 0.9
efflux ratio [4]: 1
MEC [5]: > 25 µM
Papp [6]: 14 ×10⁻⁶ cm/s
Activity [7]: inactive

CN1C(=O)[C@@H]2CN(S(=O)(=O)c3ccc4c(c3)OCO4)C[C@@H]2c2cccnc21 (racemic)
microsomal CLint [1]: 760 µL/min/mg
MEC [5]: 3.1 µM

C[C@H]1[C@@H]2C(=O)N(C)c3ccncc3[C@@H]2CN1S(=O)(=O)c1ccc2c(c1)OCO2
MEC [5]: > 25 µM

C[C@@H]1[C@H]2C(=O)N(C)c3ccncc3[C@H]2CN1S(=O)(=O)c1ccc2c(c1)OCO2
EC50 [8]: > 25 µM
Kd [9]: > 20 µM
MEC [5]: > 25 µM

C[C@H]1[C@@H]2c3cnccc3N(C)C(=O)[C@@H]2CN1S(=O)(=O)c1ccc2c(c1)OCO2
MEC [5]: > 25 µM

CN1C(=O)[C@]2(C#N)CN(S(=O)(=O)c3ccc4c(c3)OCO4)C[C@@H]2c2cnccc21 (racemic)
MEC [5]: > 25 µM

CN1C(=O)[C@@H]2CN(S(=O)(=O)c3ccc4c(c3)OCO4)C[C@@H]2c2cc(C#N)ccc21 (racemic)
microsomal CLint [1]: 374 µL/min/mg
MEC [5]: 12.5 µM

O=S(=O)(c1ccc2c(c1)OCO2)N1C[C@@H]2c3nccn3-c3ccccc3[C@@H]2C1
microsomal CLint [1]: 1670 µL/min/mg
MEC [5]: 6.3 µM

CN1C(=O)[C@@H]2CN(S(=O)(=O)c3ccc4c(c3)OCO4)C[C@@H]2c2ncccc21
microsomal CLint [1]: 136 µL/min/mg
solubility [10]: 7 µM (≈ 2.71 µg/mL)
efflux ratio [3]: 1
Ratio [11]: 0.006
efflux ratio [4]: 1.5
MEC [5]: 0.78 µM
Papp [6]: 45 ×10⁻⁶ cm/s
solubility [12]: 28 µM (≈ 10.8 µg/mL)

C[C@@H]1[C@H]2c3cnccc3N(C)C(=O)[C@H]2CN1S(=O)(=O)c1ccc2c(c1)OCO2
MEC [5]: > 25 µM

CN1C(=O)[C@@H]2CN(S(=O)(=O)c3ccc4ccoc4c3)C[C@@H]2c2cnccc21
microsomal CLint [1]: 115 µL/min/mg
MEC [5]: 1.56 µM

CN1C(=O)[C@H]2CN(S(=O)(=O)c3ccc4c(c3)OCO4)C[C@H]2c2ccccc21
microsomal CLint [1]: 2440 µL/min/mg
MEC [5]: 6.3 µM

CN1C(=O)[C@@H]2CN(S(=O)(=O)c3ccc4c(c3)OCO4)C[C@@H]2c2cc(F)ccc21 (racemic)
microsomal CLint [1]: 761 µL/min/mg
MEC [5]: 0.78 µM

CN1C(=O)[C@]2(C)CN(S(=O)(=O)c3ccc4c(c3)OCO4)C[C@@H]2c2ccccc21 (single isomer, unassigned)
MEC [5]: > 25 µM

CN1C(=O)[C@@H]2CN(S(=O)(=O)c3ccc4c(c3)OCO4)C[C@]2(C)c2cnccc21 (racemic)
MEC [5]: > 25 µM

CN1C(=O)[C@@H]2CN(S(=O)(=O)c3ccc4ncn(C)c4c3)C[C@@H]2c2cnccc21
MEC [5]: 3.1 µM

O=S(=O)(c1ccc2c(c1)OCO2)N1C[C@@H]2c3ccccc3-n3ccnc3[C@@H]2C1
microsomal CLint [1]: 901 µL/min/mg
efflux ratio [3]: 1.3
efflux ratio [4]: 1.7
MEC [5]: 3.1 µM
fCmax [13]: 0.13 µM
Papp [6]: 58 ×10⁻⁶ cm/s

CC(C)C[C@H](CN)CC(=O)O
Activity [14]: Active

C[C@@H]1[C@@H]2C(=O)N(C)c3ccncc3[C@@H]2CN1S(=O)(=O)c1ccc2c(c1)OCO2
MEC [5]: 3.1 µM

C[C@@H]1[C@@H]2c3cnccc3N(C)C(=O)[C@@H]2CN1S(=O)(=O)c1ccc2c(c1)OCO2
MEC [5]: > 25 µM

CN1C(=O)[C@@H]2CN(S(=O)(=O)c3ccn4ccnc4c3)C[C@@H]2c2cnccc21
microsomal CLint [1]: 36 µL/min/mg
efflux ratio [3]: 8.3
efflux ratio [4]: 30
MEC [5]: 3.1 µM
Papp [6]: 16 ×10⁻⁶ cm/s

CN1C(=O)[C@@H]2CN(S(=O)(=O)c3ccc4c(c3)OCC4)C[C@@H]2c2cnccc21
microsomal CLint [1]: 177 µL/min/mg
Ratio [2]: 0.38
efflux ratio [3]: 0.7
efflux ratio [4]: 2.9
MEC [5]: 1.56 µM
Papp [6]: 28 ×10⁻⁶ cm/s

CN1C(=O)[C@@H]2CN(S(=O)(=O)c3ccc4nc[nH]c4c3)C[C@@H]2c2cnccc21
microsomal CLint [1]: < 14 µL/min/mg
MEC [5]: 3.1 µM
Ratio [15]: 0.047

C[C@H]1[C@H]2c3cnccc3N(C)C(=O)[C@H]2CN1S(=O)(=O)c1ccc2c(c1)OCO2
MEC [5]: > 25 µM

CN1C(=O)[C@]2(F)CN(S(=O)(=O)c3ccc4c(c3)OCO4)C[C@@H]2c2cnccc21 (racemic)
MEC [5]: > 25 µM

CN1C(=O)[C@@H]2CN(S(=O)(=O)c3ccc4c(c3)OCO4)C[C@@H]2c2cc(O)ccc21
microsomal CLint [1]: 499 µL/min/mg
efflux ratio [3]: 3.1
efflux ratio [4]: 3.2
MEC [5]: 0.39 µM
Papp [6]: 18 ×10⁻⁶ cm/s

CN1C(=O)[C@@H]2CN(S(=O)(=O)c3ccc4c(c3)OCO4)C[C@@H]2c2ccncc21 (racemic)
microsomal CLint [1]: 225 µL/min/mg
MEC [5]: 6.3 µM

CN1C(=O)[C@@H]2CN(S(=O)(=O)c3ccc4c(c3)OCO4)C[C@@H]2c2ccccc21
Drug metabolism [16]: Metabolite_Detected
fCmax [17]: 0.07 µM
Drug metabolism [18]: Metabolite_Detected
MEC [5]: 0.78 µM
Drug metabolism [19]: Metabolite_Detected
Papp [6]: 46 ×10⁻⁶ cm/s

CN1C(=O)[C@@H]2CN(S(=O)(=O)c3ccc4c(c3)OCO4)C[C@@H]2c2cnccc21
microsomal CLint [1]: 151 µL/min/mg
solubility [10]: 235 µM (≈ 91 µg/mL)
efflux ratio [3]: 0.9
Ratio [11]: 0.62
efflux ratio [4]: 0.8
MEC [5]: 0.2 µM
Papp [6]: 52 ×10⁻⁶ cm/s
fold change (FC) [7]: 4.9
solubility [12]: 296 µM (≈ 115 µg/mL)

CN1C(=O)[C@@H]2CN(S(=O)(=O)c3ccc(F)c(Cl)c3)C[C@@H]2c2cnccc21
microsomal CLint [1]: 432 µL/min/mg
efflux ratio [3]: 1.1
efflux ratio [4]: 1.2
MEC [5]: 3.1 µM
Papp [6]: 49 ×10⁻⁶ cm/s
